Laboratory results from ChEMBL document CHEMBL1125904, “Synthesis and anthelmintic activity of 3'-benzoylurea derivatives of 6-phenyl-2,3,5,6-tetrahydroimidazo[2,1-b]thiazole” (1991).

How the values were obtained:
Type in all cases: functional
[1] = tested on: Heligmosomoides polygyrus; experiment: Anthelmintic activity ( in Vivo ) in mouse, as percentage reduction of Nematospiroides dubius at 500 PPM
Outline: (§1)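 Mice infected by oral gavage with 35-40 N. dubius L3 larvae plus 5000 H. nana eggs each. From 24 h post-infection, groups of four fed compound ad lib in powdered lab chow (31-1000 ppm) for 18 days. Killed on day 19; N. dubius counted in duodenum under dissecting microscope. Percent reduction computed from mean worm counts, treated vs untreated control.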

[2] = tested on: Heligmosomoides polygyrus; experiment: Anthelmintic activity ( in Vivo ) in mouse, as percentage reduction of Nematospiroides dubius at 62 PPM; outline: as §1
[3] = tested on: Heligmosomoides polygyrus; experiment: Anthelmintic activity ( in Vivo ) in mouse, as percentage reduction of Nematospiroides dubius at 125 PPM; outline: as §1
[4] = tested on: Heligmosomoides polygyrus; experiment: Anthelmintic activity ( in Vivo ) in mouse, as percentage reduction of Nematospiroides dubius at 1000 PPM; outline: as §1
[5] = tested on: Heligmosomoides polygyrus; experiment: Anthelmintic activity ( in Vivo ) in mouse, as percentage reduction of Nematospiroides dubius at 250 PPM; outline: as §1
[6] = tested on: Heligmosomoides polygyrus; experiment: Anthelmintic activity ( in Vivo ) in mouse, as percentage reduction of Nematospiroides dubius at 31 PPM; outline: as §1
[7] = tested on: Ovis aries; experiment: Anthelmintic activity (in Vivo)in sheep as percentage reduction versus control (by administration of […] L3 larvae of Trichostrongylus colubriformis intraruminally) at 30 mg/kg po (Benzimidazole resistant strain)
Outline: (§2)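 Sheep fed lucerne/oaten chaff were infected intraruminally with L3 larvae of a drug-resistant strain (benzimidazole-resistant; for O. circumcincta, benzimidazole-, levamisole- and morantel-resistant). They were grouped by faecal egg counts (n = 4-7) and dosed once intraruminally on day 28 in 0.5% Na CMC/saline. Adult worms were counted on day 35 as % reduction vs untreated control.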

[8] = tested on: Ovis aries; experiment: Anthelmintic activity (in Vivo)in sheep as percentage reduction versus control (by administration of benzimidazole-susceptible L3 larvae of Ostertagia circumcincta intraruminally)at 30 mg/kg po
Outline: (§3)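 Sheep on lucerne/oaten chaff were infected intraruminally on day 0 with benzimidazole-susceptible L3 larvae (H. contortus 6000, O. circumcincta 8000, T. colubriformis 8000). They were allocated on day-27 faecal egg counts and weight (n = 4-7). A single intraruminal dose in 0.5% Na CMC/0.9% saline was given on day 28, with an untreated control per assay. On day 35, adult worms in abomasum and small intestine were counted as % reduction vs control.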

[9] = tested on: Ovis aries; experiment: Anthelmintic activity (in Vivo)in sheep as percentage reduction versus control (by administration of benzimidazole-susceptible L3 larvae of Haemonchus contortus intraruminally)at 30 mg/kg po; outline: as §3
[10] = tested on: Ovis aries; experiment: Anthelmintic activity (in Vivo)in sheep as percentage reduction versus control (by administration of benzimidazole-susceptible L3 larvae of Trichostrongylus colubriformis intraruminally) at 15 mg/kg po; outline: as §3
[11] = tested on: Ovis aries; experiment: Anthelmintic activity (in Vivo) in sheep as percentage reduction versus control (by administration of […] L3 larvae of Ostertagia circumcincta intraruminally)at 30 mg/kg po (Benzimidazole, levamisole and morantel resistant strain); outline: as §2
[12] = tested on: Ovis aries; experiment: Anthelmintic activity (in Vivo)in sheep as percentage reduction versus control (by administration of […] L3 larvae of Haemonchus contortus intraruminally)at 30 mg/kg po (Benzimidazole resistant strain); outline: as §2
[13] = tested on: Ovis aries; experiment: Anthelmintic activity (in Vivo)in sheep as percentage reduction versus control (by administration of benzimidazole-susceptible L3 larvae of Ostertagia circumcincta intraruminally)at 15 mg/kg po; outline: as §3
[14] = tested on: Ovis aries; experiment: Anthelmintic activity (in Vivo)in sheep as percentage reduction versus control (by administration of benzimidazole-susceptible L3 larvae of Haemonchus contortus intraruminally)at 15 mg/kg po; outline: as §3
[15] = tested on: Ovis aries; experiment: Anthelmintic activity (in Vivo)in sheep as percentage reduction versus control (by administration of benzimidazole-susceptible L3 larvae of Trichostrongylus colubriformis intraruminally) at 30 mg/kg po; outline: as §3
[16] = tested on: Ovis aries; experiment: Anthelmintic activity (in Vivo)in sheep as percentage reduction versus control (by administration of benzimidazole-susceptible L3 larvae of T colubriformis intraruminally) at 5 mg/kg po; outline: as §3
[17] = tested on: Ovis aries; experiment: Anthelmintic activity (in Vivo)in sheep as percentage reduction versus control (by administration of benzimidazole-susceptible L3 larvae of H contortus intraruminally)at 5 mg/kg po; outline: as §3
[18] = tested on: Ovis aries; experiment: Anthelmintic activity (in Vivo)in sheep as percentage reduction versus control (by administration of benzimidazole-susceptible L3 larvae of T colubriformis intraruminally) at 10 mg/kg po; outline: as §3
[19] = tested on: Ovis aries; experiment: Anthelmintic activity (in Vivo)in sheep as percentage reduction versus control (by administration of benzimidazole-susceptible L3 larvae of O circumcincta intraruminally)at 10 mg/kg po; outline: as §3
[20] = tested on: Ovis aries; experiment: Anthelmintic activity (in Vivo)in sheep as percentage reduction versus control (by administration of benzimidazole-susceptible L3 larvae of H contortus intraruminally)at 10 mg/kg po; outline: as §3
[21] = tested on: Ovis aries; experiment: Anthelmintic activity (in Vivo)in sheep as percentage reduction versus control (by administration of benzimidazole-susceptible L3 larvae of O circumcincta intraruminally)at 5 mg/kg po; outline: as §3
[22] = tested on: Ovis aries; experiment: Anthelmintic activity (in Vivo)in sheep as percentage reduction versus control (by administration of benzimidazole-susceptible L3 larvae of Haemonchus contortus intraruminally)at 10 mg/kg po; outline: as §3
[23] = tested on: Ovis aries; experiment: Anthelmintic activity (in Vivo)in sheep as percentage reduction versus control (by administration of benzimidazole-susceptible L3 larvae of Trichostrongylus colubriformis intraruminally) at 5 mg/kg po; outline: as §3
[24] = tested on: Ovis aries; experiment: Anthelmintic activity (in Vivo)in sheep as percentage reduction versus control (by administration of benzimidazole-susceptible L3 larvae of Ostertagia circumcincta intraruminally)at 10 mg/kg po; outline: as §3
[25] = tested on: Ovis aries; experiment: Anthelmintic activity (in Vivo)in sheep as percentage reduction versus control (by administration of benzimidazole-susceptible L3 larvae of Ostertagia circumcincta intraruminally)at 5 mg/kg po; outline: as §3
[26] = tested on: Ovis aries; experiment: Anthelmintic activity (in Vivo)in sheep as percentage reduction versus control (by administration of benzimidazole-susceptible L3 larvae of Trichostrongylus colubriformis intraruminally) at 10 mg/kg po; outline: as §3
[27] = tested on: Ovis aries; experiment: Anthelmintic activity (in Vivo)in sheep as percentage reduction versus control (by administration of benzimidazole-susceptible L3 larvae of Haemonchus contortus intraruminally)at 5 mg/kg po; outline: as §3
[28] = tested on: Ovis aries; experiment: Anthelmintic activity (in Vivo)in sheep as percentage reduction versus control (by administration of benzimidazole-susceptible L3 larvae of Trichostrongylus colubriformis intraruminally) at 10.9 mg/kg po; outline: as §3
[29] = tested on: Ovis aries; experiment: Anthelmintic activity (in Vivo)in sheep as percentage reduction versus control (by administration of benzimidazole-susceptible L3 larvae of Ostertagia circumcincta intraruminally)at 10.9 mg/kg po; outline: as §3
[30] = tested on: Ovis aries; experiment: Anthelmintic activity (in Vivo)in sheep as percentage reduction versus control (by administration of benzimidazole-susceptible L3 larvae of Haemonchus contortus intraruminally)at 16.4 mg/kg po; outline: as §3
[31] = tested on: Ovis aries; experiment: Anthelmintic activity (in Vivo)in sheep as percentage reduction versus control (by administration of benzimidazole-susceptible L3 larvae of Haemonchus contortus intraruminally)at 10.9 mg/kg po; outline: as §3
[32] = tested on: Ovis aries; experiment: Anthelmintic activity (in Vivo)in sheep as percentage reduction versus control (by administration of benzimidazole-susceptible L3 larvae of Ostertagia circumcincta intraruminally)at 16.4 mg/kg po; outline: as §3
[33] = tested on: Ovis aries; experiment: Anthelmintic activity (in Vivo)in sheep as percentage reduction versus control (by administration of benzimidazole-susceptible L3 larvae of Trichostrongylus colubriformis intraruminally) at 16.4 mg/kg po; outline: as §3

| Compound | Reduction [1] [%] | Reduction [2] [%] | Reduction [3] [%] | Reduction [5] [%] | other results |
| --- | --- | --- | --- | --- | --- |
| O=C(NC(=O)c1ccccc1[N+](=O)[O-])Nc1cccc(C2CN3CCSC3=N2)c1 (centres undefined) | 0 | – | – | – | – |
| O=C(NC(=O)c1ccc(Cl)cc1)Nc1cccc(C2CN3CCSC3=N2)c1 (centres undefined) | 0 | – | – | – | – |
| c1ccc(C2CN3CCSC3=N2)cc1 (centres undefined) [TETRAMISOLE] | 100 | 0 | 100 | – | – |
| O=C(NC(=O)c1ccc(C(=O)c2ccccc2)cc1)Nc1cccc(C2CN3CCSC3=N2)c1 (centres undefined) | – | – | – | 0 | Reduction [4]: 100% |
| c1ccc([C@H]2CN3CCSC3=N2)cc1 [LEVAMISOLE] | 100 | 100 | – | – | Reduction [6]: 60% |
| COc1ccccc1C(=O)NC(=O)Nc1cccc(C2CN3CCSC3=N2)c1 (centres undefined) | – | – | – | 0 | – |
| O=C(NC(=O)c1c(F)cccc1F)Nc1cccc(C2CN3CCSC3=N2)c1 (centres undefined) | 100 | 0 | 76 | 100 | Reduction [7]: 92%; Reduction [8]: 93%; Reduction [9]: 98%; Reduction [10]: 100%; Reduction [11]: 55%; Reduction [12]: 100%; Reduction [13]: 75%; Reduction [14]: 92%; Reduction [15]: 99% |
| COC(=O)Nc1nc2cc([S+]([O-])c3ccccc3)ccc2[nH]1 (centres undefined) [OXFENDAZOLE] | – | 100 | 100 | – | Reduction [6]: 100% |
| O=C(NC(=O)c1cc(F)cc(F)c1)Nc1cccc(C2CN3CCSC3=N2)c1 (centres undefined) | 0 | – | – | – | – |
| O=C(NC(=O)c1ccc(C(F)(F)F)cc1)Nc1cccc([C@H]2CN3CCSC3=N2)c1 | – | – | 0 | 43 | Reduction [16]: 15%; Reduction [17]: 27%; Reduction [18]: 40%; Reduction [19]: 29%; Reduction [20]: 59%; Reduction [21]: 33% |
| O=C(NC(=O)c1c(F)cccc1F)Nc1cccc([C@H]2CN3CCSC3=N2)c1 | 100 | 0 | 26 | 100 | Reduction [22]: 90%; Reduction [10]: 98%; Reduction [13]: 74%; Reduction [23]: 75%; Reduction [24]: 64%; Reduction [25]: 56%; Reduction [26]: 96%; Reduction [14]: 86%; Reduction [27]: 74% |
| N#Cc1ccc(C(=O)NC(=O)Nc2cccc(C3CN4CCSC4=N3)c2)cc1 (centres undefined) | – | – | – | 0 | – |
| O=C(NC(=O)c1cccc([N+](=O)[O-])c1)Nc1cccc(C2CN3CCSC3=N2)c1 (centres undefined) | – | – | – | 0 | – |
| O=C(NC(=O)c1ccc([N+](=O)[O-])cc1)Nc1cccc(C2CN3CCSC3=N2)c1 (centres undefined) | – | – | – | – | Reduction [4]: 0% |
| O=C(NC(=O)c1ccc(F)cc1)Nc1cccc(C2CN3CCSC3=N2)c1 (centres undefined) | 43 | – | – | 0 | – |
| CC(C)(C)c1ccc(C(=O)NC(=O)Nc2cccc(C3CN4CCSC4=N3)c2)cc1 (centres undefined) | – | – | – | 0 | – |
| O=C(NC(=O)c1c(Cl)cccc1Cl)Nc1cccc(C2CN3CCSC3=N2)c1 (centres undefined) | 0 | – | – | – | Reduction [4]: 56% |
| O=C(NC(=O)c1ccc(C(F)(F)F)cc1)Nc1cccc(C2CN3CCSC3=N2)c1 (centres undefined) | 100 | 43 | 96 | 100 | Reduction [6]: 0% |
| O=C(NC(=O)c1ccccc1F)Nc1cccc(C2CN3CCSC3=N2)c1 (centres undefined) | – | 40 | 95 | – | Reduction [6]: 0% |
| O=C(NC(=O)c1ccc(I)cc1)Nc1cccc(C2CN3CCSC3=N2)c1 (centres undefined) | – | – | – | 0 | – |
| COc1ccc(C(=O)NC(=O)Nc2cccc(C3CN4CCSC4=N3)c2)cc1 (centres undefined) | – | – | – | – | Reduction [4]: 0% |
| O=C(NC(=O)c1ccccc1)Nc1cccc(C2CN3CCSC3=N2)c1 (centres undefined) | 0 | – | – | – | Reduction [4]: 59% |
| O=C(NC(=O)c1ccccc1Cl)Nc1cccc(C2CN3CCSC3=N2)c1 (centres undefined) | – | 0 | 56 | 100 | – |
| Cl.O=C(NC(=O)c1c(F)cccc1F)Nc1cccc(C2CN3CCSC3=N2)c1 (centres undefined) | – | – | – | – | Reduction [28]: 93%; Reduction [29]: 52%; Reduction [30]: 78%; Reduction [31]: 64%; Reduction [32]: 82%; Reduction [33]: 99% |
| O=C(NC(=O)c1ccc(OC(F)(F)F)cc1)Nc1cccc(C2CN3CCSC3=N2)c1 (centres undefined) | – | – | – | 0 | – |
